Data on two molecules can be found in publication PMC4429801 (Journal of nuclear medicine : official publication, Society …, 2009).

In one series the test system is rats. The following applies: 2.3 mmol/kg; cited from earlier work.
The subject of another series is CWR22rv1 tumors. In words: Dual-isotope comparative biodistribution. Type of series: in vivo, mice. The following applies: 1 h after simultaneous tail vein injection. The method in brief: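 Nude mice bearing subcutaneous CWR22rv1 xenografts received, by tail vein, 200 µL saline containing 3.7 MBq of the 18F test compound and about 0.0037 MBq 14C-acetate, and were euthanized 1 h later. 18F was γ-counted (400–600 keV, decay-corrected). Samples were then solubilised and held 1 d at 4°C, and 14C was read by liquid scintillation with external-standard quench correction. %ID/g = activity/decay-corrected injected activity/organ weight; n = 4, mean ± SD.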

Series [1] relates to CWR22rv1 xenografts. Description: Small-animal PET 1 h after tail vein injection. Type of series: in vivo, mice. The following applies: 1 h after administration via tail vein. The method in brief:
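CWR22rv1-xenografted nude mice, not fasted, received 11.1 MBq (300 µCi) of the 18F test compound by tail vein. They were held under 2% isoflurane in oxygen (2 L/min) and scanned on a small-animal PET at 1 h for 5 min, using a 350–700 keV window and 6 ns coincidence window. Images were corrected for nonuniformity, dead time and decay, but not for attenuation, scatter or partial volume. %ID/g came from a phantom-derived calibration factor.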

The subject of series [2] is CWR22rv1 xenografts. Description: Single-isotope in vivo biodistribution. On the set-up: species or system mice. The following applies: for Tumor uptake of the tracer: tail vein, nude mice. The method in brief:
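Nude mice (20–25 g) carried CWR22rv1 tumours grown from 5 × 10^6 cells in medium/Matrigel, injected s.c. at the right forelimb. They received 3.7–5.5 MBq (100–150 µCi) of the 18F test compound in 200 µL saline by tail vein; dose per animal came from syringe readings before and after injection. Organs were harvested at 1, 2, 3 and 4 h and γ-counted (400–600 keV, decay-corrected) for %ID/g and tumour-to-organ ratios; n = 3 per time point, mean ± SD.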

Series [3] in a line: Octanol–water partition coefficient study. Format: physicochemical. The following applies: 1-octanol/phosphate-buffered saline. The method in brief: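 The 18F test compound (20 µL, ~10–20 µCi in saline) was added to 5 mL each of 1-octanol and phosphate-buffered saline at pH 6.4, 7.0, 7.4 or 8.4. The mixture was vortexed 1 min and centrifuged 5 min.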

On to `CC(F)C(=O)O` (stereo not shown) [FPA], for which the Acute toxicity entry in the series with rats is on record as “no acute toxicity”.
By logP is commonly meant a log measure of how a compound divides between an organic and an aqueous phase. Higher therefore signals higher lipophilicity. Turning to `CC([18F])C(=O)O` (stereo not shown) [^18F-FPA, 2-^18F-fluoropropionic acid], in the series with CWR22rv1 tumors, the “Tumor-to-organ ratio, Blood” value is on record as 1.03; the “Tumor-to-organ ratio, Bone” value was found to be 4.23; the “Tumor-to-organ ratio, Brain” value came out at 1.27; the “Tumor-to-organ ratio, Kidneys” value is recorded as 1.70. Besides, in the series on CWR22rv1 tumors, the “Tumor-to-organ ratio, Large intestine” value is on record as 1.91; the “Tumor-to-organ ratio, Liver” value came to 1.26; the “Tumor-to-organ ratio, Lungs” value stood at 1.77; the “Tumor-to-organ ratio, Muscle” value stood at 1.94. Besides, in the series with CWR22rv1 tumors, the “Tumor-to-organ ratio, Small intestine” value is 1.62; the “Tumor-to-organ ratio, Spleen” value worked out at 1.62; the “Tumor-to-organ ratio, Stomach” value was 2.80; the “Tumor-to-organ ratio, Tumor” value is 1.00. In the series on CWR22rv1 tumors, the “Tumor-to-organ ratio, heart” value is reported as 1.30. Moreover, in the series with CWR22rv1 tumors (n = 4), the “%ID/g, Blood” value is 6.88 ± 0.64 %ID/g; the “%ID/g, Bone” value is 1.68 ± 0.54 %ID/g; the “%ID/g, Brain” value is reported as 5.57 ± 0.33 %ID/g; the “%ID/g, Heart” value turned out to be 5.46 ± 0.63 %ID/g. Further, in the series with CWR22rv1 tumors (n = 4), the “%ID/g, Kidneys” value is on record as 4.17 ± 0.60 %ID/g; the “%ID/g, Large intestine” value is 3.71 ± 1.09 %ID/g; the “%ID/g, Liver” value stood at 5.61 ± 0.50 %ID/g; the “%ID/g, Lungs” value is 4.00 ± 0.26 %ID/g. In the series on CWR22rv1 tumors (n = 4), the “%ID/g, Muscle” value turned out to be 3.66 ± 0.50 %ID/g; the “%ID/g, Small intestine” value was 4.37 ± 1.15 %ID/g; the “%ID/g, Spleen” value is recorded as 4.36 ± 0.85 %ID/g; the “%ID/g, Stomach” value is on record as 2.53 ± 1.04 %ID/g. Also, the “%ID/g, Tumor” value in the series on CWR22rv1 tumors (CWR22rv1 tumors, n = 4) stood at 7.08 ± 0.80 %ID/g. Further, in the series on CWR22rv1 xenografts [1], the “Uptake in the brain (PET)” value is reported as 4.6 %ID/g and the “Uptake in the heart (PET)” value turned out to be 4.0 %ID/g. Moreover, the “Uptake in the tumor (PET)” value in the series on CWR22rv1 xenografts [1] (CWR22rv1 tumor) turned out to be 4.4 %ID/g. Also, the “Tumor-to-organ ratio, heart” value in the series on CWR22rv1 xenografts [2] (1, 2, 3, and 4 h after injection) is listed as “around 0.95”. Also, the “Tumor uptake of the tracer” value in the series on CWR22rv1 xenografts [2] (1 h after injection) turned out to be 5.52 ± 0.35 %ID/g. Besides, in the series with CWR22rv1 xenografts [2] (2 h after injection), the “Tumor uptake of the tracer” value worked out at 5.53 ± 0.42 %ID/g. Moreover, in the series on CWR22rv1 xenografts [2] (3 h after injection), the “Tumor uptake of the tracer” value amounted to 5.74 ± 0.54 %ID/g. Also, the “Tumor uptake of the tracer” value in the series with CWR22rv1 xenografts [2] (4 h after injection) was found to be 5.34 ± 0.19 %ID/g. Further, in the series on CWR22rv1 xenografts [2] (PET and biodistribution studies, low bone uptake), the Defluorination in vivo result is on record as “no evidence of defluorination”. In series [3] (pH 6.4), this molecule gave a logP of −2.89 ± 0.02. Also, in series [3] (pH 7.0), the logP was −3.08 ± 0.04. The logP in series [3] (pH 7.4) is reported as −2.97 ± 0.13. For the same molecule, in series [3] (pH 8.4), the logP is reported as −3.07 ± 0.03.
